Reference: ChEMBL document CHEMBL3425450, “Neuroactive Steroids. 1. Positive Allosteric Modulators of the (γ-Aminobutyric Acid)A Receptor: Structure-Activity Relationships of Heterocyclic Substitution at C-21” (J Med Chem, 2015)
In brackets after ≈: the same amount, converted by molar mass.

Experiments:
[1] = Retention time of the compound by LC-MS analysis; assay type: physicochemical
How it was run: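 Eluents were water and acetonitrile, each with TFA, run as a 5 to 95% acetonitrile gradient over 1.5 min at 1.5 mL/min. Capillary voltage was 3.5 kV and fragmentor voltage 50 V.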

[2] = molecular target: GABA-A receptor; agonist GABA site; test: Positive allosteric modulation of recombinant alpha4beta3delta GABAA receptor (unknown origin) expressed in CHO cells assessed as potentiation of GABA-induced channel current treated for 30 s prior to GABA stimulation for 2s by manual patch assay; assay type: cell-based, Homo sapiens
[3] = molecular target: GABA-A receptor; anion channel; test: Displacement of [3H]TBPS from GABAA receptor in Sprague-Dawley rat brain cortical membrane after 90 mins by liquid scintillation spectrometry
[4] = molecular target: GABA-A receptor; agonist GABA site; test: Positive allosteric modulation of recombinant alpha1beta2gamma2 GABAA receptor (unknown origin) expressed in LTK cells assessed as potentiation of GABA-induced channel current treated for 30 s prior to GABA stimulation for 2s by Q-patch assay; assay type: cell-based, Homo sapiens
[5] = Clearance in human liver microsomes at 10 uM after 60 mins by HPLC-MS/MS analysis; assay type: ADME
[6] = Clearance in rat liver microsomes at 10 uM after 60 mins by HPLC-MS/MS analysis; assay type: ADME
[7] = Clearance in mouse liver microsomes at 10 uM after 60 mins by HPLC-MS/MS analysis; assay type: ADME
[8] = Clearance in Sprague-Dawley rat at 5 mg/kg, iv and 20 mg/kg, po by LC-MS/MS analysis; assay type: ADME, organism-based; details: in vivo
How it was run: (§1)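 Rats were dosed i.v. at 5 mpk and orally at 20 mpk. Clearance and oral bioavailability were calculated from mean plasma concentrations of 2 rats.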

[9] = Oral bioavailability in Sprague-Dawley rat at 20 mg/kg by LC-MS/MS analysis; assay type: ADME, organism-based; details: in vivo; how it was run: as §1
[10] = Ratio of drug level in brain to plasma in Sprague-Dawley rat at 5 mg/kg, iv after 30 mins by LC-MS/MS analysis; assay type: ADME, organism-based; design: dose 5 mg/kg, route intravenous; details: read-out: BPR
How it was run: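 Brain and plasma were sampled at a single point 30 min after the i.v. 5 mpk dose. The ratio was calculated from mean concentrations of 2 rats.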

[11] = Lipophilicity, log D of the compound at 20 uM at pH 7.4 by HPLC-MS/MS analysis; assay type: physicochemical; details: buffer
[12] = Aqueous solubility of the compound at pH 7.4 by HPLC-MS/MS analysis; assay type: physicochemical; details: buffer

| SMILES | Retention_time [1] [min] | EC50 [2] [nM] | IC50 [3] [nM] | EC50 [4] [nM] | CLhep predicted at 10 µM [5] [mL/min/kg] | CLhep predicted at 10 µM [6] [mL/min/kg] | CLhep predicted at 10 µM [7] [mL/min/kg] | clearance [8] [mL/min/kg] | bioavailability [9] [%] | Kp at 0.5 h [10] | logD at 20 µM [11] | solubility [12] [µM] |
| --- | --- | --- | --- | --- | --- | --- | --- | --- | --- | --- | --- | --- |
| C[C@@]1(O)CC[C@H]2[C@H](CC[C@@H]3[C@@H]2CC[C@]2(C)[C@@H](C(=O)Cn4cncn4)CC[C@@H]32)C1 | 0.829 | > 3000 | 140 | > 3000 |  |  |  |  |  |  |  |  |
| C[C@@]1(O)CC[C@H]2[C@H](CC[C@@H]3[C@@H]2CC[C@]2(C)[C@@H](C(=O)Cn4ncc5ccncc54)CC[C@@H]32)C1 | 0.8 | > 3000 | 17 | > 3000 |  |  |  |  |  |  |  |  |
| CC(=O)[C@H]1CC[C@H]2[C@@H]3CC[C@@H]4C[C@](C)(O)CC[C@@H]4[C@H]3CC[C@]12C |  | 119 | 55 | 371 |  |  |  |  |  |  |  |  |
| C[C@@]1(O)CC[C@H]2[C@H](CC[C@@H]3[C@@H]2CC[C@]2(C)[C@@H](C(=O)Cn4cnnn4)CC[C@@H]32)C1 | 0.84 | 394 | 69 | 2200 |  |  |  |  |  |  |  |  |
| C[C@@]1(O)CC[C@H]2[C@H](CC[C@@H]3[C@@H]2CC[C@]2(C)[C@@H](C(=O)Cn4ncc5cnccc54)CC[C@@H]32)C1 | 0.75 | 1400 | 33 | > 3000 |  |  |  |  |  |  |  |  |
| C[C@@]1(O)CC[C@H]2[C@H](CC[C@@H]3[C@@H]2CC[C@]2(C)[C@@H](C(=O)Cn4cc5ccccc5n4)CC[C@@H]32)C1 | 0.92 | 2520 | 11 | 1900 |  |  |  |  |  |  |  |  |
| CC(=O)[C@H]1CC[C@H]2[C@@H]3CC[C@H]4C[C@](C)(O)CC[C@]4(C)[C@H]3CC[C@]12C [GANAXOLONE] |  | 103 | 42 | 266 | 6.5 | 55.7 | 67.5 | 51.7 | 10 | 4 | 5.3 | 0.7 (≈ 0.233 µg/mL) |
| C[C@@]1(O)CC[C@H]2[C@@H](CC[C@@H]3[C@@H]2CC[C@]2(C)[C@@H](C(=O)Cn4cnnn4)CC[C@@H]32)C1 | 0.86 | 2140 | 214 | > 3000 |  |  |  |  |  |  |  |  |
| CC(=O)[C@H]1CC[C@H]2[C@@H]3CC[C@H]4C[C@H](O)CC[C@]4(C)[C@H]3CC[C@]12C [BREXANOLONE] |  | 75.5 | 22 | 237 | 8.33 | 55.7 | 67.5 | 80 | 2.3 | 1.8 | 4.9 | 3.3 (≈ 1.05 µg/mL) |
| C[C@@]1(O)CC[C@H]2[C@H](CC[C@@H]3[C@@H]2CC[C@]2(C)[C@@H](C(=O)Cn4ncc5c4CCCC5)CC[C@@H]32)C1 | 0.94 | > 3000 | 50 | 1490 |  |  |  |  |  |  |  |  |
| C[C@@]1(O)CC[C@H]2[C@H](CC[C@@H]3[C@@H]2CC[C@]2(C)[C@@H](C(=O)Cn4cc5cnccc5n4)CC[C@@H]32)C1 | 1.06 | 1350 | 24 | > 3000 |  |  |  |  |  |  |  |  |
| C[C@@]1(O)CC[C@H]2[C@H](CC[C@@H]3[C@@H]2CC[C@]2(C)[C@@H](C(=O)Cn4cccn4)CC[C@@H]32)C1 | 0.88 | 1460 | 32 | 945 |  |  |  |  |  |  |  |  |
| C[C@@]1(O)CC[C@H]2[C@@H](CC[C@@H]3[C@@H]2CC[C@]2(C)[C@@H](C(=O)Cn4cncn4)CC[C@@H]32)C1 | 0.84 | 781 | 174 | > 3000 |  |  |  |  |  |  |  |  |
| C[C@@]1(O)CC[C@H]2[C@H](CC[C@@H]3[C@@H]2CC[C@]2(C)[C@@H](C(=O)Cn4ccnc4)CC[C@@H]32)C1 | 0.76 | 3130 | 21 | > 3000 |  |  |  |  |  |  |  |  |
| CC(=O)[C@H]1CC[C@H]2[C@@H]3CC[C@H]4C[C@](C)(O)CC[C@@H]4[C@H]3CC[C@]12C |  | 553 | 74 | 355 | 8.33 | 52.8 | 67.5 |  |  |  | 5.1 | 1 (≈ 0.319 µg/mL) |
| C[C@@]1(O)CC[C@H]2[C@H](CC[C@@H]3[C@@H]2CC[C@]2(C)[C@@H](C(=O)Cn4cc5cccnc5n4)CC[C@@H]32)C1 | 0.8 | 1020 | 42 | > 3000 |  |  |  |  |  |  |  |  |
| C[C@@]1(O)CC[C@H]2[C@@H](CC[C@@H]3[C@@H]2CC[C@]2(C)[C@@H](C(=O)Cn4cccn4)CC[C@@H]32)C1 | 0.89 | 1150 | 149 | > 3000 |  |  |  |  |  |  |  |  |
| C[C@@]1(O)CC[C@H]2[C@@H](CC[C@@H]3[C@@H]2CC[C@]2(C)[C@@H](C(=O)Cn4ccnn4)CC[C@@H]32)C1 | 0.85 | 1320 | 102 | 2740 |  |  |  |  |  |  |  |  |
| C[C@@]1(O)CC[C@H]2[C@H](CC[C@@H]3[C@@H]2CC[C@]2(C)[C@@H](C(=O)Cn4ncc5ncccc54)CC[C@@H]32)C1 | 0.85 | > 3000 | 25 | 2510 |  |  |  |  |  |  |  |  |
| C[C@@]1(O)CC[C@H]2[C@H](CC[C@@H]3[C@@H]2CC[C@]2(C)[C@@H](C(=O)Cn4ncc5cccnc54)CC[C@@H]32)C1 | 0.9 | 1870 | 16 | 1750 |  |  |  |  |  |  |  |  |
| C[C@@]1(O)CC[C@H]2[C@H](CC[C@@H]3[C@@H]2CC[C@]2(C)[C@@H](C(=O)Cn4ccnn4)CC[C@@H]32)C1 | 0.84 | 1830 | 27 | 1840 |  |  |  |  |  |  |  |  |
| C[C@@]1(O)CC[C@H]2[C@H](CC[C@@H]3[C@@H]2CC[C@]2(C)[C@@H](C(=O)Cn4cc5c(n4)CCCC5)CC[C@@H]32)C1 | 0.93 | 178 | 24 | 724 | 10.8 | 55.7 | 67.5 |  |  |  | 5.7 | 0.3 (≈ 0.132 µg/mL) |
| C[C@@]1(O)CC[C@H]2[C@@H](CC[C@@H]3[C@@H]2CC[C@]2(C)[C@@H](C(=O)Cn4ccnc4)CC[C@@H]32)C1 | 0.76 | > 3000 | 108 | > 3000 |  |  |  |  |  |  |  |  |
| C[C@@]1(O)CC[C@H]2[C@H](CC[C@@H]3[C@@H]2CC[C@]2(C)[C@@H](C(=O)Cn4ncc5ccccc54)CC[C@@H]32)C1 | 0.95 | 508 | 15 | 1530 |  |  |  |  |  |  |  |  |
| C[C@@]1(O)CC[C@H]2[C@@H](CC[C@@H]3[C@@H]2CC[C@]2(C)[C@@H](C(=O)CN4CCCC4)CC[C@@H]32)C1 | 0.77 |  | 2890 |  |  |  |  |  |  |  |  |  |
| C[C@@]1(O)CC[C@H]2[C@H](CC[C@@H]3[C@@H]2CC[C@]2(C)[C@@H](C(=O)CN4CCCC4)CC[C@@H]32)C1 | 0.745 |  | 1290 |  |  |  |  |  |  |  |  |  |
| C[C@@]1(O)CC[C@H]2[C@@H](CC[C@@H]3[C@@H]2CC[C@]2(C)[C@@H](C(=O)Cn4nccn4)CC[C@@H]32)C1 | 0.889 | 1420 | 54 | 592 |  |  |  |  |  |  |  |  |
